We go through three compounds from ChEMBL document CHEMBL1275586, “Phenotypic susceptibility to bevirimat in isolates from HIV-1-infected patients without prior exposure to bevirimat” (Antimicrob Agents Chemother, 2010).

A value given as a limit tells only on which side of the number the result lay.

Assay [1] relates to Human immunodeficiency virus 1. Kind of assay: Antiviral activity against Human immunodeficiency virus 1 isolate 30 harboring Gag-capsid I138L, V215L, R286K and Q311A mutant gene and protease I13V, E35D, S37N and L63P mutant gene infected in human MT-2 cells by XTT-assay relative to wild-type. It counts as functional, MT2. In a few lines:
(§1)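 Patient Gag-protease (SfoI-XmaI) fragments were ligated into the pXXLAI backbone, with colonies pooled to keep quasispecies. Virus came from 293T transfection, harvested at 2 days. MT-2 infection at 37°C used an input giving XTT signal-to-noise of 2.5–4.0 (≈MOI 0.001). Cells at ≈17,000/well with drug dilutions, 5 days, 37°C; XTT 1 h, A450–650. EC50 from % cell death; fold change vs wild-type LAI.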
(Formazan colour is commonly taken as a measure of viable cells.)

Assay [2] relates to Human immunodeficiency virus 1. Kind of assay: Antiviral activity against Human immunodeficiency virus 1 isolate 23 harboring Gag-capsid I138L, V215L, E319D, A340G, G357S and V362I mutant gene and protease L10V, V11L, V32I, L33F, E34Q, E35D, M36L, S37T, M46I, I47V, G48V, I54M, I62V, L63P, I64V, I72V, T74S, V77I, V82A, I84V and T91S mutant gene infected in human MT-2 cells by XTT-assay relative to wild-type. It counts as functional, MT2. In a few lines: as §1

Assay [3] relates to Human immunodeficiency virus 1. Kind of assay: Antiviral activity against Human immunodeficiency virus 1 isolate 6 harboring Gag-SP-1 V370, S373 and A374 mutant infected in human MT-2 cells by XTT-assay relative to wild-type. Type of assay: functional, MT2. An outline of the steps: as §1
The subject of assay [4] is Human immunodeficiency virus 1. Kind of assay: Antiviral activity against antiretroviral-pretreated PI-resistant Human immunodeficiency virus 1 isolate 20 harboring Gag-capsid G357S mutant gene and Gag-SP1 Q369H and I376V mutant gene infected in human MT-2 cells by XTT assay relative to wild-type. It counts as functional, MT2. In a few lines: (§2)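 Patient-derived Gag fragments were pooled as bacterial colonies to keep quasispecies diversity and ligated into the pXXLAI (HIV-1 LAI) backbone. Virus was made by transfecting 293T cells and harvesting supernatant 2 days later. MT-2 cells were infected at 37°C with an inoculum titrated to give an XTT signal-to-noise of 2.5–4.0. Cells were plated into drug dilutions, incubated 5 days at 37°C, and read by XTT absorbance (450−650 nm). EC50 was taken from percent cell death and expressed as fold change versus wild-type LAI.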

Assay [5] concerns Human immunodeficiency virus 1. Kind of assay: Antiviral activity against antiretroviral-pretreated PI-resistant Human immunodeficiency virus 1 isolate 10 harboring deletion at T371 of Gag-SP-1 and Gag-Sp-1 V370I, S373P and I376V mutant gene infected in human MT-2 cells by XTT assay relative to wild-type. It counts as functional, MT2. An outline of the steps: as §2
Assay [6] has as its system Human immunodeficiency virus 1. Nature of the assay: Antiviral activity against Human immunodeficiency virus 1 isolate 37 harboring Gag-capsid G357S mutant gene and Gag-SP1 I376V mutant gene infected in human MT-2 cells by XTT assay relative to wild-type. Type of assay: functional, MT2. In a few lines:
as §1

Assay [7] concerns Human immunodeficiency virus 1. Kind of assay: Antiviral activity against antiretroviral-pretreated Human immunodeficiency virus 1 isolate 22 infected in human MT-2 cells by XTT assay relative to wild-type. Type of assay: functional, MT2. An outline of the steps: as §2
Assay [8] concerns Human immunodeficiency virus 1. Nature of the assay: Antiviral activity against antiretroviral-pretreated PI-resistant Human immunodeficiency virus 1 isolate 4 harboring Gag-capsid G357S mutant gene and Gag-Sp-1 N372A, A374T and T375N mutant gene infected in human MT-2 cells by XTT assay relative to wild-type.
Assay [9] deals with Human immunodeficiency virus 1. Nature of the assay: Antiviral activity against Human immunodeficiency virus 1 isolate 32 harboring Gag-SP1 V370I and N372G mutant gene infected in human MT-2 cells by XTT assay relative to wild-type. It counts as functional, MT2. An outline of the steps: as §1
The test system of assay [10] is Human immunodeficiency virus 1. Nature of the assay: Antiviral activity against Human immunodeficiency virus 1 isolate 1 harboring Gag-SP-1 S368, V370 and deletion at T371 in Gag-SP-1 mutant infected in human MT-2 cells by XTT-assay relative to wild-type. It counts as functional, MT2. In a few lines: as §1
Assay [11] deals with Human immunodeficiency virus 1. Kind of assay: Antiviral activity against Human immunodeficiency virus 1 isolate 38 harboring Gag-SP1 V370A, N372S/G, S373P/T/Q/K, A374A/G/T/S, T375A and I376M mutant gene infected in human MT-2 cells by XTT assay relative to wild-type. It counts as functional, MT2. An outline of the steps: as §1
The subject of assay [12] is Human immunodeficiency virus 1. Nature of the assay: Antiviral activity against antiretroviral-pretreated PI-resistant Human immunodeficiency virus 1 isolate 1 harboring Gag-Sp-1 S368C, V370A and A374N mutant gene deletion at T371 in Gag-SP-1 infected in human MT-2 cells by XTT assay relative to wild-type. It counts as functional, MT2. An outline of the steps:
as §2

In assay [13] the test system is Human immunodeficiency virus 1. Nature of the assay: Antiviral activity against Human immunodeficiency virus 1 isolate 2 harboring Gag-capsid A146P, S173A, V215L, E230D, N252S, L268M and A340G mutant gene and protease L10I, I15V, K20R, M36I, S37N, M46I, L63P, V82A, N83H, I84V, I85T and L90M mutant gene infected in human MT-2 cells by XTT-assay relative to wild-type. Type of assay: functional, MT2. In a few lines: as §1

Assay [14] deals with Human immunodeficiency virus 1. Kind of assay: Antiviral activity against Human immunodeficiency virus 1 isolate 31 harboring Gag-SP1 V370A, T371S, N372A/T, A374N/T and I376V mutant gene infected in human MT-2 cells by XTT assay relative to wild-type. It counts as functional, MT2. An outline of the steps:
as §1

The subject of assay [15] is Human immunodeficiency virus 1. Kind of assay: Antiviral activity against Human immunodeficiency virus 1 isolate 4 harboring Gag-capsid A146P, V159I, V215L, I223G/V, P255A, E312D and G357S mutant gene and protease L10R, S37N, M46L, I62V, L63P, A71V, V82T, L90M and I93L mutant gene infected in human MT-2 cells by XTT-assay relative to wild-type. Type of assay: functional, MT2. In a few lines:
as §1

Assay [16] has as its system Human immunodeficiency virus 1. Nature of the assay: Antiviral activity against antiretroviral-pretreated PI-resistant Human immunodeficiency virus 1 isolate 7 infected in human MT-2 cells by XTT assay relative to wild-type. Type of assay: functional, MT2. An outline of the steps:
as §2

Assay [17] concerns Human immunodeficiency virus 1. Nature of the assay: Antiviral activity against Human immunodeficiency virus 1 LAI infected in human MT-2 cells by XTT-assay. It counts as functional, organism-based. The conditions noted are these: MT2. An outline of the steps:
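Recombinant virus produced by transfecting 7 μg viral plasmid (pXXLAI backbone; patient-derived SfoI-XmaI fragment for isolates) into 293T cells. Supernatant harvested 2 days later. 2.4 million MT-2 cells infected at 37°C with virus giving XTT signal-to-noise 2.5–4.0, then plated ≈17,000 cells/well with drug dilutions. After 5 days at 37°C, 5% CO2, 1.67 mg/ml XTT added for 1 h. A450–A650 read; EC50 from cell-death curves.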

Assay [18] relates to Human immunodeficiency virus 1. Kind of assay: Antiviral activity against antiretroviral-pretreated PI-resistant Human immunodeficiency virus 1 isolate 25 harboring Gag-capsid G357S mutant gene and Gag-SP-1 […] mutant gene infected in human MT-2 cells by XTT assay relative to wild-type. It counts as functional, MT2. An outline of the steps: as §2
Assay [19] has as its system Human immunodeficiency virus 1. Nature of the assay: Antiviral activity against Human immunodeficiency virus 1 isolate 36 harboring Gag-SP1 […], A374N and T375A mutant gene infected in human MT-2 cells by XTT assay relative to wild-type. It counts as functional, MT2. In a few lines: as §1
The subject of assay [20] is Human immunodeficiency virus 1. Kind of assay: Antiviral activity against Human immunodeficiency virus 1 isolate 8 harboring Gag-SP1 V362I mutant infected in human MT-2 cells by XTT-assay relative to wild-type. Type of assay: functional, MT2. In a few lines: as §1
Assay [21] deals with Human immunodeficiency virus 1. Kind of assay: Antiviral activity against antiretroviral-pretreated PI-resistant Human immunodeficiency virus 1 isolate 3 harboring Gag-capsid G357S mutant gene, Gag-Sp-1 V370A and N372H mutant gene and deletion at T371 in Gag-SP-1 infected in human MT-2 cells by XTT assay relative to wild-type. It counts as functional, MT2. In a few lines: as §2

Regarding `Cc1cccc(C)c1OCC(=O)N[C@@H](Cc1ccccc1)[C@@H](O)C[C@H](Cc1ccccc1)NC(=O)[C@H](C(C)C)N1CCCNC1=O` [LOPINAVIR], the “fold change (FC)” value in assay [1] was 0.7; in assay [2], 203.
The EC50 is the concentration that produces a half-maximal response. Turning to `C=C(C)[C@@H]1CC[C@]2(C(=O)O)CC[C@]3(C)[C@H](CC[C@@H]4[C@@]5(C)CC[C@H](OC(=O)CC(C)(C)C(=O)O)C(C)(C)[C@@H]5CC[C@]43C)[C@@H]12` [BEVIRIMAT], the “fold change (FC)” value is 0.4 in [3]; 2.1 in assay [4]; >100 in assay [5]; 4.6 in assay [6]; 0.7 in assay [7]; >100 in [8]. For the same compound, the “fold change (FC)” value is 0.9 in assay [9]; 0.6 in assay [10]; >100 in assay [11]; >100 in [12]; >100 in assay [13]; >100 in assay [14]. In addition, the “fold change (FC)” value is >100 in assay [15]; 1 in assay [16]; 11 in assay [18]; 1.8 in assay [19]; >100 in assay [20]; >100 in [21]. The compound also had an EC50 in assay [17] of 34 nM.
For `COC(=O)N[C@H](C(=O)N[C@@H](Cc1ccccc1)[C@@H](O)CN(Cc1ccc(-c2ccccn2)cc1)NC(=O)[C@@H](NC(=O)OC)C(C)(C)C)C(C)(C)C` [ATAZANAVIR], the “fold change (FC)” value in assay [1] is reported as 0.9; in assay [2], 521.
